According to ChEMBL document CHEMBL1153840, “Targeting of the Brucella suis virulence factor histidinol dehydrogenase by histidinol analogues results in inhibition of intramacrophagic multiplication of the pathogen” (Antimicrob Agents Chemother, 2007):
The source made the active and inactive calls. The rule behind the calls is not given here.

Tests used:
Histidinol dehydrogenase = molecular target: T1, Histidinol dehydrogenase (Brucella suis biovar 1 (strain 1330), UniProt Q8G2R2); test: Inhibition of Brucella suis histidinol dehydrogenase
T1 sequence (Q8G2R2 whole entry): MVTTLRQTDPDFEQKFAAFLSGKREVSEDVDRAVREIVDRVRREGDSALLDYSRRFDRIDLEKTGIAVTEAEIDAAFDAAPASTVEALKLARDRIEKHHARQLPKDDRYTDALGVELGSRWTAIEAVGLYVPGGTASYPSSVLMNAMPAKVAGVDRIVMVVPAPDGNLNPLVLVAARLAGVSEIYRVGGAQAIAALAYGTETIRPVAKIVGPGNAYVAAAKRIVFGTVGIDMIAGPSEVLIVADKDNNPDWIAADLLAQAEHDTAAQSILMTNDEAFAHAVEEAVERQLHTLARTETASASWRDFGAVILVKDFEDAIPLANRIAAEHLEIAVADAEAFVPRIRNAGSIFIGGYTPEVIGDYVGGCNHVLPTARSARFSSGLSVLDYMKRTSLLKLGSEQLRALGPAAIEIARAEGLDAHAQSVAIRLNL

Brucella suis [1] = test: Antibacterial activity against Brucella suis 1330 assessed as reduction in bacterial growth in minimal medium after 96 hrs relative to control; format: functional
Brucella suis [2] = test: Antibacterial activity against Brucella suis 1330 in minimal medium after 96 hrs; format: functional, organism-based
THP-1 = test: Toxicity against human THP1 cells at 25 uM after 48 hrs by trypan blue exclusion method; format: cell-based; settings: thp-1, 48 h
In short: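 Infected THP1 macrophage-like cells are stained with trypan blue at 48 h postinfection, at the drug concentrations used in the intracellular assay.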

Brucella suis [3] = test: Antibacterial activity against Brucella suis 1330 assessed as reduction in bacterial intramacrophagic multiplication in human THP1 cells at 25 uM treated 90 mins postinfection measured 24 hrs postinfection relative to control; format: functional, THP-1
Brucella suis [4] = test: Inhibition of intracellular replication of Brucella suis 1330 in human THP1 cells assessed as reduction in number of viable intracellular bacteria at 25 uM treated 90 mins postinfection measured 24 hrs postinfection relative to control; format: functional, organism-based; settings: THP-1
Brucella suis [5] = test: Antibacterial activity against Brucella suis 1330 in minimal medium at 100 uM after 96 hrs; format: functional, organism-based
Brucella suis [6] = test: Growth inhibition of Brucella suis 1330 in minimal medium containing 1 mM histidine at 100 uM after 96 hrs; format: functional, organism-based
Brucella suis [7] = test: Growth inhibition of Brucella suis 1330 in minimal medium devoid of 1 mM histidine at 100 uM after 96 hrs; format: functional, organism-based

Compound | IC50 (Histidinol dehydrogenase) [nM] | fold change (FC) (Brucella suis [1]) | inhibition (Brucella suis [2]) | Activity (THP-1) | fold change (FC) (Brucella suis [3]) | Activity (Brucella suis [4]) | inhibition (Brucella suis [5]) | Activity (Brucella suis [6]) | Activity (Brucella suis [7])
Cl.Cl.N[C@@H](Cc1c[nH]cn1)C(=O)Cc1ccc(F)cc1F | 6 | 12 |  |  |  |  |  |  | 
Cl.Cl.N[C@@H](Cc1c[nH]cn1)C(=O)Cc1ccc2ccccc2c1 | 6 | 12 | Dose-dependent effect | Non-toxic | 50 | Active | Active |  | 
Cl.Cl.N[C@@H](Cc1c[nH]cn1)C(=O)Cc1ccc(Br)cc1 |  | 12 | Dose-dependent effect | Non-toxic | 50 | Active | Active |  | 
Cl.Cl.N[C@@H](Cc1c[nH]cn1)C(=O)Cc1ccc(Oc2ccccc2)cc1 | 6 | 12 |  |  |  |  |  |  | 
Cl.Cl.N[C@@H](Cc1c[nH]cn1)C(=O)Cc1ccc(Cl)cc1 | 6 | 12 | Dose-dependent effect | Non-toxic | 50 | Active | Active |  | 
Cl.Cl.N[C@@H](Cc1c[nH]cn1)C(=O)Cc1cccc2ccccc12 | 6 | 12 |  |  |  |  |  |  | 
Cl.Cl.N[C@@H](Cc1c[nH]cn1)C(=O)Cc1ccc2c(c1)OCO2 | 6 | 12 |  |  |  |  |  |  | 
Cl.Cl.N[C@@H](Cc1c[nH]cn1)C(=O)Cc1ccc(Cl)c(Cl)c1 | 6 | 12 |  |  |  |  |  |  | 
Cc1ccc(CC(=O)[C@@H](N)Cc2c[nH]cn2)cc1.Cl.Cl | 6 | 12 |  |  |  |  |  |  | 
Cl.Cl.N[C@@H](Cc1c[nH]cn1)C(=O)Cc1ccccc1 | 6 | 12 |  |  |  |  |  |  | 
Cl.Cl.N[C@@H](Cc1c[nH]cn1)C(=O)Cc1ccc(F)cc1 | 6 | 12 |  |  |  |  | Active |  | 
Cl.Cl.N[C@@H](Cc1c[nH]cn1)C(=O)Cc1ccc(OCc2ccccc2)cc1 |  | 12 |  |  |  | Active |  |  | 
Cl.Cl.N[C@@H](Cc1c[nH]cn1)C(=O)Cc1ccc(-c2ccccc2)cc1 | 6 | 12 | Dose-dependent effect | Non-toxic | 50 | Active | Active | inactive | Active
COc1ccc(CC(=O)[C@@H](N)Cc2c[nH]cn2)cc1.Cl.Cl | 6 | 12 |  |  |  |  |  |  | 
Cl.Cl.N[C@@H](Cc1c[nH]cn1)C(=O)Cc1c(F)c(F)c(F)c(F)c1F | 6 | 12 |  |  |  |  |  |  | 
